Shown are actives, neighbours in structure and some others; about 3.7% of the full set was active somewhere.
Myeloid diff MLP: myeloid differentiation induction; ER-HoxA9 myeloid progenitors, lysozyme-GFP differentiation, flow cytometry; calls only at 10 µM; hit rate 1% among 360,000; AID 624256;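 active means normalized GFP-positive differentiation at or above the plate's own cutoff, the solvent-only control mean plus 3 SD; inconclusive means no clear call, values can overlap the other calls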;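 further: cells exposed to compound for four days before flow analysis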
MC4R ag barr: agonists of human melanocortin 4 receptor (MC4R) beta-arrestin. activation, % at 8.9 µM. hit rate 0.98% among 360,000. P32245. U2OS MC4R beta-arrestin complementation, luminescence; percent of melanotan II response, DMSO zero;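 active means activation above a per-plate cutoff, the mean activation of sample wells on that plate plus 3 SD, cut at about 8% in these data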
Target sequence (P32245 whole entry, looked up): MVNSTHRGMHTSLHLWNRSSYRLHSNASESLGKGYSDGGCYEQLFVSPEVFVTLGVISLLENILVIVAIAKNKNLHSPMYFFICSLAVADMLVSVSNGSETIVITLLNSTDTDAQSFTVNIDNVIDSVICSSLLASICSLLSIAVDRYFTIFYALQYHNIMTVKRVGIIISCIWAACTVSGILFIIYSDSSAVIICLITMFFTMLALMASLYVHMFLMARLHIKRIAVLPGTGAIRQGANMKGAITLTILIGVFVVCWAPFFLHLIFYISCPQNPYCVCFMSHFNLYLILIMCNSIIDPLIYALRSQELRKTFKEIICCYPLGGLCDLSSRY
MC4R antag cAMP: blocks human MC4R cAMP signaling | P32245 | MC4R-expressing cells, MTII-stimulated cAMP, LANCE TR-FRET | inhibition, % at 6.5 µM | hit rate 0.48% among 360,000 | AID 540295;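 active means inhibition above its plate's cutoff, the mean of tested wells on that plate plus 3 SD, cut at about 29% in these data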;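 further: 0% = Melanotan II alone and 100% = Melanotan II plus saturating MCL0020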
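Test system: U2OS cells stably expressing human melanocortin 4 receptor (MC4R); also added: Melanotan II challenge; compound: 6.5 µM single dose; timing: 30-min compound preincubation, 1-h Melanotan II challenge, 1-h detection, room temperature; signal: Eu-cAMP/anti-cAMP TR-FRET, emission 671 nm; repeats: one well per compound, no replicates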
Exocytosis inh: lytic granule exocytosis inhibition; TALL-104 LAMP-1 surface exposure, flow cytometry; cells stimulated with thapsigargin and PMA; AID 651702; hit rate 0.66% among 360,000; inhibition, % at 10 µM;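 active means inhibition above about 55%, limit read from the data; inconclusive means no clear call, values can overlap the other calls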
EBI2 block: antagonists of human EBI2 receptor; inhibition, % at 5 µM; hit rate 0.81% among 360,000; AID 651636; P32249; EBI2 beta-arrestin recruitment, luminescence, 7a,25-OHC stimulated; in the data active means inhibition above about 38%;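 further: enzyme fragment complementation signal reports receptor beta-arrestin coupling in cells; 0% = agonist plus DMSO wells and 100% = wells without agonist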
* = called active by the depositor; i = inactive; ? = inconclusive; . = no result shown; + = active, no number.

SMILES | Myeloid diff MLP | MC4R ag barr | MC4R antag cAMP | Exocytosis inh | EBI2 block
CCOC(=O)/C(=C\c1cccnc1)C(=O)c1cc(C(C)=O)c(Nc2ccccc2)s1 | ? | -4 | -17 | 60* | 81*
CCCC(=O)NC1CCCc2c1cnn2-c1ccc(C)c(C)c1 (stereo not drawn) | i | -1 | 7 | 4 | 4
COc1ccc(C=O)cc1COc1ccc(Cl)cc1[N+](=O)[O-] | i | 9.9* | -7 | -3 | -3
CCOC(=O)C1=C(O)/C(=C/c2ccc(-c3ccccc3C(=O)O)o2)SC1=Nc1ccc(C)cc1 | i | 4 | -5 | 14 | 40
CC1(C)Nc2ccccc2C(=O)N1c1ccccc1 | i | 1 | 17 | -11 | -10
Cc1cccc(N(C(=O)c2snc(C(N)=O)c2N)C(C(=O)NCC2CCCO2)c2ccc(N(C)C)cc2)c1C (stereo not drawn) | i | 2 | 2 | 66* | 40
CCn1c2ccccc2nc2cc3c(cc21)c(Cl)c(=O)c1ccccc13 | ? | -2 | 4 | 119* | -32
COc1cccc(C2CC(=O)C3=C(C2)Nc2ccccc2N(C(=O)CCC(=O)O)C3c2ccc(F)cc2)c1 (stereo not drawn) | i | -1 | 2 | 8 | 1
Cc1cc(Br)cn2c(Cc3ccsc3)c(C(C)(C)C)nc12 | i | . | . | 0 | -5
Cc1cc(N2CCCC2)ccc1NC(=O)COc1ccccc1 | + | 1 | 7 | -2 | -14
OCC1(CCc2ccccc2)CCCN(C/C=C/c2ccccc2)C1 (stereo not drawn) | i | 4 | 0 | -6 | -3
CCNC(=S)N1CCN(S(=O)(=O)c2ccc(C)cc2)CC1 | i | 0 | 5 | -3 | 7
COC(=O)C(Cc1ccc(O)cc1)NC(=O)C(CC(=O)OC(C)(C)C)NC(=O)OC(C)(C)C (stereo not drawn) | i | -2 | 7 | -2 | 5
Oc1ccc(/C=N/NC(=S)NC2CC3CCC2C3)cc1 (stereo not drawn) | i | 1 | -3 | 7 | 49*
CCN(CC)c1ccc(NC2=C(Cl)C(=O)c3ccccc3C2=O)cc1 | ? | -6 | 0 | 67* | 37
Cc1ccc(S(=O)(=O)n2ccc3c(OCCOCCSCC(NC(=O)OC(C)(C)C)C(=O)O)cccc32)cc1 (stereo not drawn) | i | 2 | 0 | -15 | 2
CCCN(CCC)Cc1c(C(=O)N/N=C/c2ccncc2)nnn1-c1nonc1N | i | -2 | 9 | 8 | 11
Clc1ccc(CSc2nnc(-c3c[nH]c4ccccc34)o2)cc1 | i | 8.6* | 9 | 6 | -13
CCCCCCSc1cc(-c2nc3ccc(C)cn3c2NCc2ccccc2)ccc1OC | i | -1 | 13 | -1 | 37
CC(C)COC(=O)N1CCCCC1c1cc(C(=O)NC(C)C)no1 (stereo not drawn) | i | 1 | -6 | 13 | 5
COc1cccc(N2CCN(C(C)C(=O)NC34CC5CC(CC(C5)C3)C4)CC2)c1 (stereo not drawn) | + | 2 | 16 | 16 | 11
Cc1[nH]c2ccccc2c1/C=C/c1cc[n+](C)cc1 | + | -3 | -41 | 1 | -2
CC(C)/C=C1\CC/C(=C\c2ccc(N(C)C)cc2)C1=O | + | -3 | 5 | 56* | 17
O=[N+]([O-])c1cc(-c2ncccn2)c([N+](=O)[O-])s1 | i | -4 | -1 | 78* | 10
O=C1CCC(c2ccccc2)c2ccccc21 (stereo not drawn) | i | 2 | -8 | -9 | -4
SMILES | Myeloid diff MLP | MC4R ag barr | MC4R antag cAMP | Exocytosis inh | EBI2 block
CC(C)CN1CCC1(C)C(=O)Nc1cccc(C#N)c1 (stereo not drawn) | i | 2 | 9 | 2 | -1
O=[N+]([O-])c1ccc(N/N=C/c2cn(Cc3ccc(F)cc3)c3ccccc23)nc1 | + | 1 | -5 | 0 | 14
O=C(Nc1ccc(N=Nc2ccccc2)cc1)c1ccccc1Cl | i | 9.5* | 6 | -12 | 26
COc1cccc(C(=O)Nc2ccc(N(C)C)cc2)c1OC | + | -2 | 0 | 1 | 0
Cc1ccc(F)c(S(=O)(=O)NC(=O)C2(C)CCN2C(=O)Cc2ccsc2)c1 (stereo not drawn) | i | -1 | 17 | -3 | -13
O=C1OCCC1Sc1nnnn1-c1ccccc1 (stereo not drawn) | i | -1 | 15 | -1 | -4
Cc1ccc2c(c1)c1c3n2CCCN(Cc2ccccc2)C3CCC1 (stereo not drawn) | + | 4 | -6 | 6 | 6
O=C(Nc1ccc(N2CCCCC2)c(Cl)c1)c1cccnc1 | + | -1 | 1 | -2 | -18
Cc1cc(C)nc(N/N=C/c2ccccc2OCc2ccc([N+](=O)[O-])cc2)n1 | i | 0 | 9 | 0 | -2
O=C(O)c1ccccc1CSc1nc2ccccc2n1Cc1ccccc1C(=O)O | + | -2 | -8 | -3 | 0
CC(=NOC(=O)c1ccc(I)cc1)c1nccs1 | i | 4 | -3 | 0 | -3
CC(C)(C)c1ccc(C(=O)NNC(=S)NC(=O)c2cccnc2)cc1 | i | -1 | 13 | 0 | -13
CC1(C)CC(NCc2ccccc2)=CC(=S)N1 | i | . | . | -2 | -5
CN(Cc1cccnc1)C(=O)c1ccc(Cl)c(NS(=O)(=O)c2ccc(F)cc2)c1 | i | 1 | -1 | -2 | 4
N#Cc1cc(C(=O)c2cc(F)ccc2O)cn(-c2nccs2)c1=O | + | -2 | -7 | -3 | 1
CC1(C(=O)NS(=O)(=O)Cc2ccccc2C(F)(F)F)CCN1C(=O)Cc1cccs1 (stereo not drawn) | i | 0 | 6 | -3 | -3
Cc1cc(C)n(-c2ccc(NC(=O)C3CCN(Cc4ccc(C)o4)CC3)cc2)n1 | i | 1 | -1 | -12 | -9
COc1ccc(/C=C/c2nc3ccccc3n2Cc2ccccc2OC)cc1 | i | -2 | 4 | 11 | 55*
C/C(O)=C\c1nc2ccccc2oc1=O | + | 0 | 4 | 0 | -4
O=C(COc1ccc(S(=O)(=O)N2CCCCC2)cc1Cl)N1CCCC1 | + | -2 | 9 | -1 | 5
COc1cc(NC(=O)c2cc(-c3ccc4c(c3)OCO4)on2)cc(OC)c1OC | . | 8.8* | 15 | -10 | -6
COc1ccc(OC)c(C(=O)CN2CCN(S(=O)(=O)c3ccc(Br)cc3)CC2)c1 | i | -1 | 0 | 3 | 8
O=C(COC(=O)c1ccc[nH]c1=O)NC1CCCCCC1 | i | -2 | 7 | 1 | -6
O=C(CN(CCO)c1ccccc1)Nc1ccc(Cl)c(S(=O)(=O)N2CCOCC2)c1 | i | -4 | 1 | -6 | -4
Cc1ccc(-c2nnn(CC(=O)NC(=O)NC3CCCCC3)n2)cc1 | i | 7 | 6 | -1 | -2
CC(C)(C)c1ccc(C(O)c2ncc(-c3ccccc3F)[nH]2)cc1 (stereo not drawn) | i | 8.2* | 0 | 4 | 19
